Data reported in ChEMBL document CHEMBL3400011, “Canthinone alkaloids are novel protein tyrosine phosphatase 1B inhibitors” (Bioorg Med Chem Lett, 2015).

How the values were obtained:
[1] = target: T1, Tyrosine-protein phosphatase non-receptor type 1 (Homo sapiens) (UniProt P18031); assay: Inhibition of PTP1B (unknown origin) assessed as inhibition rate at 100 uM
T1 sequence (whole entry): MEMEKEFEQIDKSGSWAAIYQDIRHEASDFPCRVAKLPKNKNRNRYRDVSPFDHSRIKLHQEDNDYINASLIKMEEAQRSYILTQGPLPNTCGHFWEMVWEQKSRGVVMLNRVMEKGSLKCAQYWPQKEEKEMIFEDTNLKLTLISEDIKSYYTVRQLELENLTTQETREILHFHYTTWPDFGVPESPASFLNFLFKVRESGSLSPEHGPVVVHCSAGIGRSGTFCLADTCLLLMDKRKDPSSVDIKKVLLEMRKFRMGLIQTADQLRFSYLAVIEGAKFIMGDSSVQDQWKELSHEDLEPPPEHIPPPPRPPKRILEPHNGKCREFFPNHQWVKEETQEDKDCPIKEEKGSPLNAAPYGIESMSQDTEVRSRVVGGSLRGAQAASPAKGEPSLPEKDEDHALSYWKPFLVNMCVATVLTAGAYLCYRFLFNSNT
Outline: (§1)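 PTP1B enzymatic assay with RK-682 as the positive control. For the single-point screen, compounds were tested at a final 100 µM. For dose–response, inhibition was measured over a range of compound concentrations, and IC50 was obtained by regression analysis.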

[2] = target: Dual specificity protein phosphatase 3 (Homo sapiens) (UniProt P51452); assay: Inhibition of VHR (unknown origin) assessed as inhibition rate at 75 uM
Dual specificity protein phosphatase 3 (Homo sapiens), sequence (P51452 whole entry, looked up): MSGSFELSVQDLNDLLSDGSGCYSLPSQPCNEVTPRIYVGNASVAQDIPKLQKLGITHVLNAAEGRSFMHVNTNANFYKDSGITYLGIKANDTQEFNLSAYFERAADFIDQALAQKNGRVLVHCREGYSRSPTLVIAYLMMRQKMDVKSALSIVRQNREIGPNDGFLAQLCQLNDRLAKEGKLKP

[3] = target: T2, Tyrosine-protein phosphatase non-receptor type 2 (Homo sapiens) (UniProt P17706); assay: Inhibition of TCPTP (unknown origin) assessed as inhibition rate at 75 uM
T2 sequence (whole entry): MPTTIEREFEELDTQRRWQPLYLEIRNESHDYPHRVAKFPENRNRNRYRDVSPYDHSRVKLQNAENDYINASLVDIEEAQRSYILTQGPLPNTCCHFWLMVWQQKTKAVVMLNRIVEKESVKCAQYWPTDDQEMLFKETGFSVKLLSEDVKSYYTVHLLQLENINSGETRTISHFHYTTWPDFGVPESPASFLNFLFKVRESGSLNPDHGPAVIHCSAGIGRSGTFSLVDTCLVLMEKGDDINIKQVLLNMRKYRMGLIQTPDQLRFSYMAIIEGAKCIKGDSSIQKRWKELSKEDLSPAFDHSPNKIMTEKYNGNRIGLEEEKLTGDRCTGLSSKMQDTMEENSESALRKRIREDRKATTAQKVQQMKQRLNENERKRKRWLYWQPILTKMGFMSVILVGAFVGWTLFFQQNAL

[4] = species: Homo sapiens; assay: Ratio of inhibition rate for PTP1B (unknown origin) at 75 uM to inhibition rate for VHR (unknown origin) at 75 uM
[5] = species: Homo sapiens; assay: Ratio of inhibition rate for PTP1B (unknown origin) at 75 uM to inhibition rate for SHP2 (unknown origin) at 75 uM
[6] = species: Homo sapiens; assay: Ratio of inhibition rate for PTP1B (unknown origin) at 75 uM to inhibition rate for TCPTP (unknown origin) at 75 uM
[7] = target: T3, Tyrosine-protein phosphatase non-receptor type 11 (Homo sapiens) (UniProt Q06124); assay: Inhibition of SHP2 (unknown origin) assessed as inhibition rate at 75 uM
T3 sequence (whole entry): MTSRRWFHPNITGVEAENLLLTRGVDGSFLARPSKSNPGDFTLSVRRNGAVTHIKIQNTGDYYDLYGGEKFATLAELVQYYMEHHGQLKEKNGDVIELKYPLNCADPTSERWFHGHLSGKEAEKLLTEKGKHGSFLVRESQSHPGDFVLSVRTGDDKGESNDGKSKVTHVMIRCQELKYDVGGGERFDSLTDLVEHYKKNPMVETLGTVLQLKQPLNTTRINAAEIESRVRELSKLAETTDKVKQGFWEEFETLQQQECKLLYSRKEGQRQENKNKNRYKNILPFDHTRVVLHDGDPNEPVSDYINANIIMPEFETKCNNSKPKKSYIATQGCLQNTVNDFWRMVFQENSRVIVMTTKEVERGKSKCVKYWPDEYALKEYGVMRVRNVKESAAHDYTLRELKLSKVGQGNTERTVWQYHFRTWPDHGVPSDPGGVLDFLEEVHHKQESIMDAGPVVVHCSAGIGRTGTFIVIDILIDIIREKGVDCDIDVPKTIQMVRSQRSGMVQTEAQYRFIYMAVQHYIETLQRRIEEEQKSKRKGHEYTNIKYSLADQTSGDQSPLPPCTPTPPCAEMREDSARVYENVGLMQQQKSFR

[8] = species: Homo sapiens; assay: Ratio of inhibition rate for PTP1B (unknown origin) at 75 uM to inhibition rate for SHP1 (unknown origin) at 75 uM
[9] = target: Tyrosine-protein phosphatase non-receptor type 6 (Homo sapiens) (UniProt P29350); assay: Inhibition of SHP1 (unknown origin) assessed as inhibition rate at 75 uM
Tyrosine-protein phosphatase non-receptor type 6 (Homo sapiens), sequence (P29350 whole entry): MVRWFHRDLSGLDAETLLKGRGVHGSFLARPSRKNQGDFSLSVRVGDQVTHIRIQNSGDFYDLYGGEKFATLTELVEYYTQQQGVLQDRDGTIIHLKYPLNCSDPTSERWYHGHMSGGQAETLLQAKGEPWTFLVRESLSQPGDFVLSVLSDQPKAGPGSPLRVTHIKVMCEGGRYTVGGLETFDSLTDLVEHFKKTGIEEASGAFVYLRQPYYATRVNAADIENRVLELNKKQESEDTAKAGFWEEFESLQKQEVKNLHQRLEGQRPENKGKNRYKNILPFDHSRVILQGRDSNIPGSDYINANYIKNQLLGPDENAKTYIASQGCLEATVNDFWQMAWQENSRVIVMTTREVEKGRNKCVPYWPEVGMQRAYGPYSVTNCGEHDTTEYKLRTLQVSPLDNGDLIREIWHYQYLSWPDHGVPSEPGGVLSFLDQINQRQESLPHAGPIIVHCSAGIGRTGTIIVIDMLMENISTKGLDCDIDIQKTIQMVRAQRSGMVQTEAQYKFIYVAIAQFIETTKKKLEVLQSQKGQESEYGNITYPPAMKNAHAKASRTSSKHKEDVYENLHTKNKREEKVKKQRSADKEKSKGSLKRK

[10] = target: T1, Tyrosine-protein phosphatase non-receptor type 1 (Homo sapiens); assay: Inhibition of PTP1B (unknown origin) assessed as inhibition rate at 75 uM
[11] = target: T4, Tyrosine-protein phosphatase non-receptor type 1 (Homo sapiens, UniProt P18031); assay: Inhibition of PTP1B (unknown origin); outline: as §1
T4 sequence (P18031 whole entry): T1 sequence (whole entry)

[12] = target: T4, Tyrosine-protein phosphatase non-receptor type 1; assay: Non-competitive inhibition of PTP1B (unknown origin) assessed as hydrolysis of para-nitrophenylphosphate by Lineweaver-Burk plot
Outline: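 Kinetic study of PTP1B varying both compound and p-nitrophenylphosphate substrate concentrations. Mode was read from Lineweaver–Burk plots. Slopes from those plots were replotted against compound concentration (secondary plot), and Ki was calculated from that plot.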

[13] = tested on: HepG2; assay: Induction of Akt phosphorylation in insulin-stimulated human HepG2 cells assessed as pAkt/Akt ratio at 50 uM after 5 mins by western blotting analysis relative to control; format: functional
Outline: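 HepG2 cells were treated with compound at 50 µM, then stimulated with insulin. pAkt was assessed by western blotting at 0 and 5 min after insulin. DMSO served as the negative control and sodium orthovanadate (200 µM) as the positive control. Values are expressed relative to control.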

Compound	inhibition [1]	further results
COn1c(=O)cc2c3ccccc3n3c(=O)ccc1c23	31.2%	
O=C(O)c1cc2c([nH]c3ccccc32)c(-c2cccc3c2OCO3)n1	19.8%	
CC1NC(C(=O)O)Cc2c1[nH]c1ccccc21 (configuration not stated)	21.3%	
COc1c2n(C)ccc3c-2n(c(=O)c1=O)c1ccccc31	76.6%	
O=c1ccc2nccc3c4c(O)cccc4n1c23	50.6%	
CCCCn1ccc2c3n(c(=O)c(=O)c(OC)c1-3)c1ccccc21	11.7%	
COc1c(OC)c2c3c(cc(=O)n2C)c2ccccc2n3c1=O	34.4%	
COc1c(O)c(=O)n2c3ccccc3c3cc(=O)n(C)c1c32	26.3%	
COC(=O)c1nccc2c1[nH]c1ccccc12	2.9%	
O=c1c(CO)cc2nccc3c4ccccc4n1c23	33.8%	
COc1cccc2c1[nH]c1c(C(=O)CCC(=O)c3ncc(OC)c4c3[nH]c3c(OC)cccc34)ncc(OC)c12	43.8%	
CCCC1NC(C(=O)O)Cc2c1[nH]c1ccccc21 (configuration not stated)	46.9%	
O=Cc1nccc2c1[nH]c1ccccc12	9.8%	
O=C(O)c1nccc2c1[nH]c1ccccc12	28.5%	
CCCCn1ccc2c3n(c(=O)c(=O)cc1-3)c1ccccc21	42%	
COc1c(OC)c2nc(O)cc3c4ccccc4n(c1=O)c23	81.9%	
CCc1nc(C(=O)OC)cc2c1[nH]c1ccccc12	21.2%	
CCC1NC(C(=O)O)Cc2c1[nH]c1ccccc21 (configuration not stated)	20.8%	
COC(=O)c1cc2c([nH]c3ccccc32)c(C)n1	14.3%	
COc1cnc(C(O)CO)c2[nH]c3ccccc3c12 (configuration not stated)	10.5%	
O=c1ccc2nccc3c4ccccc4n1c23	15.3%	
COc1c(OC)c2c3c(cc[n+]2[O-])c2ccccc2n3c1=O	14.8%	
COc1cccc2c1[nH]c1c(CCC(OC)C(=O)c3nccc4c3[nH]c3ccccc34)ncc(OC)c12 (configuration not stated)	44.1%	
COCc1nccc2c1[nH]c1ccccc12	27.4%	

Compound	inhibition [1]	further results
OCc1nccc2c1[nH]c1ccccc12	17%	
CCc1c2[nH]c3ccccc3c2cc[n+]1[O-]	4.3%	
COc1c(O)c2nccc3c4cc(O)ccc4n(c1=O)c23	30.5%	
COC(=O)C1Cc2c([nH]c3ccccc23)CN1 (configuration not stated)	21.3%	
Cc1nc(C(=O)O)cc2c1[nH]c1ccccc12	18.2%	
COc1cnc(C(OC)OC(C)=O)c2[nH]c3ccccc3c12 (configuration not stated)	11.6%	
Cc1c2n(C)ccc3c-2n(c(=O)c1=O)c1ccccc31		inhibition [2]: 26.5%; inhibition [3]: 49.7%; Ratio [4]: 3.5; Ratio [5]: 3.8; Ratio [6]: 1.9; inhibition [7]: 23.3%; Ratio [8]: 3.8; inhibition [9]: 24.4%; inhibition [10]: 92.1%; IC50 [11]: 24.7 µM; Ki [12]: 19.9 µM
C=Cc1ncc(OC)c2c3ccccc3n(OC)c12	33.5%	
CCc1ncc(OC)c2c1[nH]c1ccccc12	16.1%	
CCc1nccc2c1[nH]c1ccccc12	30.2%	
Cc1nccc2c1[nH]c1ccccc12	7.7%	
CCn1ccc2c3n(c(=O)c(=O)cc1-3)c1ccccc21	63.4%	
COc1c(O)c2nccc3c4ccccc4n(c1=O)c23	55.9%	
COc1c(OC(C)=O)c(=O)n2c3ccccc3c3cc(OC(C)=O)nc1c32	41.7%	
CCn1ccc2c3n(c(=O)c(=O)c(OC)c1-3)c1ccccc21	43.6%	
Oc1nccc2c1[nH]c1ccccc12	8.5%	
COc1c(OC(C)=O)c(=O)n2c3ccccc3c3ccnc1c32	68.8%	
CCCC1NC(C(=O)OC)Cc2c1[nH]c1ccccc21 (configuration not stated)	7.9%	
CC(C)C1NC(C(=O)O)Cc2c1[nH]c1ccccc21 (configuration not stated)	11.3%	
C=Cc1ncc(OC)c2c1[nH]c1c(OC)cccc12	40.3%	
CCn1ccc2c3n(c(=O)c(=O)cc1-3)c1cc(OC)ccc21	59.4%	
COc1cnc(CCn2ccc3c4n(c(=O)c(=O)cc2-4)c2ccccc32)c2c1c1ccccc1n2OC	43.9%	
Cn1c(=O)cc2c3ccccc3n3c(=O)ccc1c23	33.6%	
O=c1ccc2c3c(cc[n+]2[O-])c2ccccc2n13	50.9%	

Compound	inhibition [1]	further results
O=c1c(O)cc2nccc3c4ccccc4n1c23	84.7%	
COCc1c2[nH]c3ccccc3c2cc[n+]1[O-]	59%	
COCCc1ncc(OC)c2c1[nH]c1c(OC)cccc12	28.6%	
O=C1NC(=O)c2[nH]c3ccccc3c2C1=O	80.7%	
CCc1ncc(OC)c2c1[nH]c1c(O)cccc12	27.1%	
COc1cccc2c1[nH]c1c(CCn3ccc4c5n(c(=O)c(=O)cc3-5)c3ccccc43)ncc(OC)c12	48.5%	
COc1cnc2ccc(=O)n3c4ccccc4c1c23	23.7%	
COC(=O)c1cc2c(cn1)[nH]c1ccccc12	23%	
COc1cc2nccc3c4ccccc4n(c1=O)c23 [5-METHOXYCANTHINONE]		inhibition [2]: 27.5%; pAkt/Akt ratio [13]: 1.3; inhibition [3]: 48.4%; Ratio [4]: 3.3; Ratio [5]: 5; Ratio [6]: 1.9; inhibition [7]: 18.3%; Ratio [8]: 4; inhibition [9]: 22.8%; inhibition [10]: 91%; IC50 [11]: 20.3 µM; Ki [12]: 10.3 µM
O=C(O)CCc1nccc2c1[nH]c1ccccc12	39.3%	
Cc1c2[nH]c3ccccc3c2cc[n+]1[O-]	-3%	
NC(=O)c1nccc2c1[nH]c1ccccc12	20.3%	
COc1cnc(C(C)=O)c2[nH]c3ccccc3c12	21.6%	
COc1cnc(C(=O)CC(CO)c2ncc(OC)c3c2[nH]c2ccccc23)c2[nH]c3ccccc3c12 (configuration not stated)	33%	
COc1ccc2c3ccnc4ccc(=O)n(c2c1)c43	34.9%	
C(=C\c1nccc2c1[nH]c1ccccc12)/c1ccccc1	15%	
COC(=O)/C=C/C(=O)c1ncc(OC)c2c1[nH]c1c(OC)cccc12	21%	
COc1c(OC)c2nccc3c4ccccc4n(c1=O)c23	26.5%	
CCOC(=O)c1nccc2c1[nH]c1ccccc12	26.9%	
CC(=O)c1nccc2c1[nH]c1ccccc12	25.1%	
CCC1NC(C(=O)c2ccccc2)Cc2c1[nH]c1ccccc21 (configuration not stated)	4.7%	
COc1c(O)c(=O)n2c3ccccc3c3ccnc1c32	42.8%	
O=C(O)C1Cc2c([nH]c3ccccc23)CN1 (configuration not stated)	26%	
